One data set deals with HEK293. Kind of data set: Cytotoxicity against HEK293 cells assessed as decrease in cell viability at 10 uM after 24 hrs by resazurin based assay. The conditions noted are these: human, hek293, 24 h. Put shortly: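 HEK293 cells seeded at 4 × 10^4 cells/well, grown overnight, then exposed to compound at 0.3, 1, 3, 10 and 30 μM for 24 h. Resazurin (10 μg/mL in PBS) added for 4 h at 37 °C. Resorufin fluorescence read at 535 nm excitation/590 nm emission as the viability measure.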

Data set [1] deals with T1, Peroxisome proliferator-activated receptor gamma (Homo sapiens) (UniProt P37231).
T1 sequence (whole entry): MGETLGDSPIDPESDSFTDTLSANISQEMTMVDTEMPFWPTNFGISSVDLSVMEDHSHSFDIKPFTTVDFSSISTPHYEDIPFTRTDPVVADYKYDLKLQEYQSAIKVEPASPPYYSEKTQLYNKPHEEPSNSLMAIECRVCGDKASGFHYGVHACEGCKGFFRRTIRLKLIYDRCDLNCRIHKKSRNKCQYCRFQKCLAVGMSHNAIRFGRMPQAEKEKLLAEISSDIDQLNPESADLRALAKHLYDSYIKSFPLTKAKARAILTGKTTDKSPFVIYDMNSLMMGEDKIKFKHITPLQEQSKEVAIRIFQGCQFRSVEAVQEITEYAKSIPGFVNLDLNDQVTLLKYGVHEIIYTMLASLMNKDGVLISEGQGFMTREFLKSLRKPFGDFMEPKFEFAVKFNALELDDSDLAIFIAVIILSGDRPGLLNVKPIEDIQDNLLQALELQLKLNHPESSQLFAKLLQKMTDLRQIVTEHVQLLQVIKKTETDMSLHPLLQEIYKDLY
Kind of data set: Transactivation of human full length PPARgamma expressed in HEK293 cells up to 3 uM after 18 hrs by luciferase reporter gene based luminescence assay. It counts as cell-based. Put shortly: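 HEK293 cells transfected for 6 h with full-length human PPARγ, a PPRE-firefly luciferase reporter and pEGFP-N1 (internal control). Cells reseeded in serum-free DMEM, dosed at 0.1–30 μM in DMSO and incubated 18 h. Luciferase/EGFP ratio expressed as fold induction over 0.1% DMSO; pioglitazone 5 μM as positive control. EC50 from a variable-slope sigmoidal fit.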
(In general: In a reporter assay the amount or activity of a reporter protein is the signal.)

For data set [2], the target named is GABA-A receptor; alpha-1/beta-2/gamma-2 (Homo sapiens) (UniProt P14867+P47870+P18507). Kind of data set: Positive allosteric modulation of GABAA receptor alpha1beta2gamma2 (unknown origin) expressed in Xenopus laevis oocytes assessed as GABA-stimulated current amplitude at 1 to 10 uM incubated for 120 secs by electrophysiological method relative to control. It counts as cell-based. Summed up:
(§1)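 Two-electrode voltage clamp on Xenopus oocytes injected with subunit mRNA mixtures (α1β3 or α1β2γ2). Compounds at 1 and 10 μM, diluted into measurement buffer, co-applied with GABA at EC3-5, EC20, EC50 and EC80. Result taken as enhancement of the GABA-elicited current.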

In data set [3] the target is GABA-A receptor alpha-1/beta-3 (Homo sapiens) (UniProt P14867+P28472). The data set can be described thus: Positive allosteric modulation of GABAA receptor alpha1beta3 (unknown origin) expressed in Xenopus laevis oocytes assessed as GABA-stimulated current amplitude at 1 to 10 uM up to 120 secs by electrophysiological method. It counts as cell-based. Put shortly: as §1

In a further data set the test system is Oocyte. Kind of data set: Induction of current amplitude in Xenopus laevis oocytes after […] by electrophysiological method. In kind it is functional, cell-based.

Structures are written as SMILES. Active and inactive are the calls of the source. The rule behind the calls is not given here.

This note sets out measurements from ChEMBL document CHEMBL4266025, “Stereoselective Synthesis of the Isomers of Notoincisol A: Assigment of the Absolute Configuration of this Natural Product and Biological Evaluation” (J Nat Prod, 2018).

For the compound `C=CC(O)C#CC#CC(/C=C\CCCCCCC)OC(=O)/C=C/c1ccc(O)c(OC)c1` (stereo not drawn), the Activity entry in the data set on HEK293 is “Toxic”. The outcome in data set [1] was inactive.
Take `C=C[C@@H](O)C#CC#C[C@@H](/C=C\CCCCCCC)OC(=O)/C=C/c1ccc(O)c(OC)c1`: the fold change (FC) in data set [2] worked out at 4. The outcome (in data set [3]; with Oocyte) was Active. For the same compound, in data set [1], the outcome was inactive.
In the case of `C=C[C@H](O)C#CC#C[C@H](/C=C\CCCCCCC)OC(=O)/C=C/c1ccc(O)c(OC)c1`, in data set [2], the fold change (FC) was 4. For the same compound, the outcome (in data set [3]; in the data set with Oocyte) was Active. The result in data set [1] was inactive.
Consider `C=C[C@@H](O)C#CC#C[C@H](/C=C\CCCCCCC)OC(=O)/C=C/c1ccc(O)c(OC)c1`, for which the fold change (FC) in data set [2] came out at 4. In addition, the outcome (in data set [3]; in the data set on Oocyte) was Active.
Turning to `C=C[C@H](O)C#CC#C[C@@H](/C=C\CCCCCCC)OC(=O)/C=C/c1ccc(O)c(OC)c1`, the fold change (FC) in data set [2] was determined as 4. The result (in data set [3]; in the data set with Oocyte) was Active. For the same compound, the outcome in data set [1] was inactive.
With `CCC[C@@H](O)/C=C/C=C/C=C/C#CC#CCCCO` [CICUTOXIN], the Activity result in the data set with HEK293 is listed as “Toxic”. In data set [1], the outcome was inactive.
For `CCC[C@@H](O)CC/C=C/C=C/C#CC#CCCCO` [DIHYDROOENANTHOTOXIN], in that order: “Toxic” and “inactive”.
For `C=C[C@H](O)C#CC#C[C@@H](O)/C=C\CCCCCCC`, in that order: “Toxic” and “inactive”.
